Screening data: PubChem, Broad Institute
Shown are actives, neighbours in structure and some others; about 1.2% of the full set was active somewhere.
NSD2 inh: blocks human histone methyltransferase NSD2 | O96028 | NSD2 peptide methylation, AlphaScreen, 120 min | inhibition, % at 12.5 µM | hit rate 0.54% among 310,000 | AID 743445; in the data active = inhibition above about 50%
Target sequence (O96028 whole entry, looked up): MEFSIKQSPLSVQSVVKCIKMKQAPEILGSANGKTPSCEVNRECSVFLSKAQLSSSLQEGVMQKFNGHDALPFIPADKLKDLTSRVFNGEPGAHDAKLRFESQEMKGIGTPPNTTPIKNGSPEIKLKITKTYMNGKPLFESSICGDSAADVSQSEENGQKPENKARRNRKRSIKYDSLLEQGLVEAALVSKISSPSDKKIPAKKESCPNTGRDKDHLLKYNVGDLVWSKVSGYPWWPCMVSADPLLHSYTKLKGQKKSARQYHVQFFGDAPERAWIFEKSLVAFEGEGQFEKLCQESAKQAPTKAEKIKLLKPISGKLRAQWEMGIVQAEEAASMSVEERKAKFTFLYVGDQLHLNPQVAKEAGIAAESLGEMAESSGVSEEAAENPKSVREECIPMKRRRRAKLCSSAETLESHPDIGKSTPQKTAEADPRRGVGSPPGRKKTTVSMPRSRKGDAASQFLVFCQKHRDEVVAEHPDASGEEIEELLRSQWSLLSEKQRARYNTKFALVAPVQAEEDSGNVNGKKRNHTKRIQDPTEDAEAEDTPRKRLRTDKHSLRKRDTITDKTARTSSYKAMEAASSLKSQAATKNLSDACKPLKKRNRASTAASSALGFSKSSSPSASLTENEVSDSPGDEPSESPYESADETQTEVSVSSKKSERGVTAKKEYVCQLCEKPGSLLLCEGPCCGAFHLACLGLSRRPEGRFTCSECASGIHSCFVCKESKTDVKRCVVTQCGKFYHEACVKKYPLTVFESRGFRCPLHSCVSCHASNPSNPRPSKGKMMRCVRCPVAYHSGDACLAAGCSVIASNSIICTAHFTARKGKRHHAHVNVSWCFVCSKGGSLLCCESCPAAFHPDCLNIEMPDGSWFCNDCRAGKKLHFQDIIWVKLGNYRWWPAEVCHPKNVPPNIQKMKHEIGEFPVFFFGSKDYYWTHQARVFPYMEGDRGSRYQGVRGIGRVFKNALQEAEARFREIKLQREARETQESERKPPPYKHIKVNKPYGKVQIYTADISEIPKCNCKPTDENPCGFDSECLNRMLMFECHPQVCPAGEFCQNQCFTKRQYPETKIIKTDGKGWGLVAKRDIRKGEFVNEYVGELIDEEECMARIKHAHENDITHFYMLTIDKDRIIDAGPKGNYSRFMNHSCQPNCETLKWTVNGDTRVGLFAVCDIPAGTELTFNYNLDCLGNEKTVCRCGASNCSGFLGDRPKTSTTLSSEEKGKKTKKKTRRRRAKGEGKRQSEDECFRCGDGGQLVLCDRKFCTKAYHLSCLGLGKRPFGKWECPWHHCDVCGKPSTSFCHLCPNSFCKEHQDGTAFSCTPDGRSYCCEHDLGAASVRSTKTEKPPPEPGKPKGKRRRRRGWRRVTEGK
N-glyco inh: N-linked glycosylation inhibition; hit rate 0.23% among 360,000; D54 ERlucT glycosylation luciferase reporter, 24 h; percent of 100 nM tunicamycin response; reporter increase, % at 12.5 µM;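 active = mean luciferase reporter signal, scaled so untreated is 0 and the glycosylation-blocking control 100, at or above a set limit in every replicate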;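 note: luciferase carries N-glycosylation sites so blocking glycosylation raises the light; 0% = median of neutral control wells and 100% = median of 100 nM tunicamycin wells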
RAD52 anneal inh: blocks human RAD52 DNA annealing | AID 651710 | hit rate 0.46% among 360,000 | inhibition, % at 18.7 µM | recombinant RAD52 DNA annealing, FRET fluorescence;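 active = every replicate showing at least 50% inhibition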
RAD54 branch: RAD54 (human) branch migration inhibition; Q92698; RAD54 Holliday junction branch migration, FAM/BHQ fluorescence; hit rate 0.14% among 360,000; inhibition, % at 10.4 µM;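 active = mean normalized replicate activity at least 40 and at least half of replicates scoring 40 or more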;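 note: 0% = median of neutral control wells and 100% = median of positive control wells; inhibitors cause a drop in the FAM fluorescence signal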
FN deposition inh: fibronectin deposition inhibition; AH1F fibroblasts, Alexa488-fibronectin deposition fluorescence, overnight; inhibition, % at 12.6 µM; hit rate 0.086% among 350,000; AID 743247;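 active = mean inhibition across replicates of 30% or more, regardless of how many single replicates reach that level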;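 note: positive control wells lacked labelled fibronectin entirely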
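Material – AH1F fibroblast monolayer, labelled fibronectin deposition · Reagent – labelled fibronectin 24 nM · Timing – 1 h adhesion, overnight exposure · Measured by – fluorescence at 485 nm excitation, 525 nm emission · Read-out – inhibition of fibronectin deposition signal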
AF4-AF9 inh: blocks AF4 peptide binding to human AF9; AID 651704; inhibition, % at 10 µM; AlphaScreen, biotin-AF4 peptide binding to FLAG-AF9; P42568; hit rate 0.47% among 350,000;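 active = every replicate reaching a set inhibition limit, whatever the replicate mean, cut at about 25% in these data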;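 note: 0% = plate neutral control median and 100% = total signal loss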
An asterisk follows results filed as active; i = inactive; . = no result shown; ! = repeats disagree.

SMILES	NSD2 inh	N-glyco inh	RAD52 anneal inh	RAD54 branch	FN deposition inh	AF4-AF9 inh
COc1ccc(N(C)C(=O)Nc2ccc3nsnc3c2)cc1	-1	-2	-28	-7	.	2
O=C(Cc1cccs1)Nc1ccc(-c2nc3ccccc3[nH]2)cc1	-1	33*	.	-2	-22	.
COc1ccc(-c2csc(NC(=O)CSc3nnc4c(C)cc5ccccc5n34)n2)cc1	6	.	.	.	.	.
COc1ccc(NC(=O)N[C@@H]2CC[C@@H](CCNS(=O)(=O)c3cccc(Cl)c3)O[C@H]2CO)cc1	.	.	-2	2	-3	4
CN(CCCC(=O)O)c1ccc(N=Nc2ccc([N+](=O)[O-])cc2)cc1	25	-11	-3	.	3	38*
Cc1oc2c(c1C(=O)O)C(=O)c1ccccc1C2=O	.	-3	22	11	-5	-23
O=S(=O)([N-]c1nc2ccccc2nc1-n1cc[n+](Cc2ccccc2)c1)c1ccc(Cl)cc1	-3	47*	-35	-7	-3	-1
COc1ccc(-c2ccc3c(c2)[C@H]2[C@H](CCN2C(=O)C2CCCC2)[C@H](CO)N3C)cc1	.	.	49	.	-4	26*
COc1ccc2c3c(n(C)c2c1)[C@H](CO)NCC31CN(Cc2ccccc2F)C1	.	.	.	.	.	54*
CN1C2CCC1/C(=C/c1cccn1C)C(=O)/C2=C\c1cccn1C	18	0	i	i	-110	43*
Cc1ccc(NC(=S)NCC2CCN(C(C)c3ccccc3)C2)cc1C (centres undefined)	8	-1	12	.	8	25*
O=C(Nc1ccc(Cl)cc1)c1ccc2c(=O)n3c(nc2c1)CCCCC3	.	-1	-20	-7	4	-2
O=C(/C=C/c1cccs1)N1CCC2(CC1)Oc1ccc(Cl)cc1C(=O)C21CC(c2cccnc2)=NO1 (centres undefined)	.	2	-13	-7	31*	4
O=C1CN(c2nc3ccccc3n3cnnc23)CC(=O)N1CCc1ccccc1	.	0	-7	-2	-8	25*
Cc1cc2ccccn2c1C(=O)c1ccc(Cl)cc1	-10	-1	.	-4	.	.
CCc1nc(Sc2nnnn2-c2ccccc2)c2c3c(sc2n1)CCCC3	0	-7	-4	.	-5	47*
CCCCCCC(=O)N(O)C1CC(=O)N(c2ccc(Br)cc2)C1=O (centres undefined)	.	68*	.	1	-16	.
O=C1C=C(Nc2ccc(O)cc2)C(=O)c2ccccc21	.	-9	-14	7	47*	-37
CO[C@H]1CN(C)C(=O)c2cc(NS(C)(=O)=O)ccc2OC[C@H](C)N(Cc2nccs2)C[C@@H]1C	.	.	-4	-5	-7	-2
COc1ccc(CCC(=O)NCCOc2ccc(C)cc2)cc1	-5	3	-15	7	2	-2
Nc1c(N(CCC2=CCCCC2)C(=O)CCCOc2ccccc2)c(=O)[nH]c(=O)n1Cc1ccccc1	.	-1	-9	1	4	-27
CC(=O)Nc1ccc(NC(=O)C2CCN(S(=O)(=O)c3cccc4nonc34)CC2)cc1	24	2	.	4	.	.
O=C(Nc1ccc(C(F)(F)F)cc1)N1C[C@@H]2N[C@H](C1)C2c1ccc(/C=C/c2ccccc2)cc1 (some centres undefined)	.	.	65*	.	4	-4
O=C(C[C@H]1CC[C@@H]2[C@H](COC[C@@H](O)CN2Cc2ccc(Cl)cc2)O1)NCc1ccccc1Cl	.	.	8	13	-10	1
O=C(C[C@@H]1CC[C@H]2[C@@H](COC[C@@H](O)CN2C(=O)Nc2ccc(F)cc2)O1)NCCCN1CCOCC1	.	.	-2	-3	1	31*
SMILES	NSD2 inh	N-glyco inh	RAD52 anneal inh	RAD54 branch	FN deposition inh	AF4-AF9 inh
CCOC(=O)CCCCC(=O)c1[nH]c(=O)[nH]c1CN1CCOCC1	14	3	-12	7	.	85*
Cc1cc(N=Nc2ccc(Cl)cc2)cc(CN2CCCC2)c1O	42	-3	-12	-9	6	49*
N#Cc1cccc(-c2ccc(C3[C@@H]4CN(Cc5ccccc5F)C[C@H]3N4)cc2)c1 (some centres undefined)	.	.	83*!	.	4	10
CCN1C(=O)c2cccc3c(S(=O)(=O)Nc4ccccn4)ccc1c23	.	50*	.	5	9	.
CCCNC(=O)Nc1ccc2c(c1)C(=O)N(C)C[C@H](OC)[C@@H](C)CN(C(=O)C1CCOCC1)[C@@H](C)CO2	.	.	-5	0	8	0
CS(=O)(=O)N1C[C@@H](O)COC[C@@H]2O[C@H](CC(=O)NCc3ccc(-c4ccccc4)cc3)CC[C@H]21	.	.	36	-24	-18	16
CC(C)CNC(=O)c1cccc2c1-c1ccccc1C2=O	-3	0	-4	-1	5	42*
Cc1ccc(-c2ccc([C@H]3[C@@H](CO)N4CCCCN(S(=O)(=O)c5cccc(C)c5)C[C@H]34)cc2)cc1	.	.	70*	4	.	-3
Cc1ccc2c(c1)c1c3n2CCN(CC#N)C3CCC1 (centres undefined)	0	-1	-7	9	1	4
Cc1cc(C(F)(F)F)n(-c2nc(C(=O)Nc3cccnc3)cs2)n1	-2	2	-12	-11	3	-3
Cc1[nH][nH]c(=O)c1C(c1ccc(-c2cccc(Cl)c2)o1)c1c(C)[nH][nH]c1=O	.	16	.	5	.	.
O=C(NC1CCCC1)[C@@H]1N[C@@H]2c3ccc(-c4cccc(F)c4)c(=O)n3C[C@@H]2[C@H]1CO	.	.	-7	.	7	0
